ChEMBL document CHEMBL4673384, “Studying Histone Deacetylase Inhibition and Apoptosis Induction of Psammaplin A Monomers with Modified Thiol Group” (ACS Med Chem Lett, 2021)
Active and inactive are the calls of the source. The calls are words filed in the database; no cut-off is given here.

Columns and labels:
[1] = molecular target: T1, Protein deacetylase HDAC6 (Homo sapiens) (UniProt Q9UBN7); assay: Inhibition of HDAC6 in human HL-60 cells assessed as increase in acetylated alpha tubulin level at 0.5 uM after 24 hrs by Western blot analysis; format: cell-based
T1 sequence (whole entry): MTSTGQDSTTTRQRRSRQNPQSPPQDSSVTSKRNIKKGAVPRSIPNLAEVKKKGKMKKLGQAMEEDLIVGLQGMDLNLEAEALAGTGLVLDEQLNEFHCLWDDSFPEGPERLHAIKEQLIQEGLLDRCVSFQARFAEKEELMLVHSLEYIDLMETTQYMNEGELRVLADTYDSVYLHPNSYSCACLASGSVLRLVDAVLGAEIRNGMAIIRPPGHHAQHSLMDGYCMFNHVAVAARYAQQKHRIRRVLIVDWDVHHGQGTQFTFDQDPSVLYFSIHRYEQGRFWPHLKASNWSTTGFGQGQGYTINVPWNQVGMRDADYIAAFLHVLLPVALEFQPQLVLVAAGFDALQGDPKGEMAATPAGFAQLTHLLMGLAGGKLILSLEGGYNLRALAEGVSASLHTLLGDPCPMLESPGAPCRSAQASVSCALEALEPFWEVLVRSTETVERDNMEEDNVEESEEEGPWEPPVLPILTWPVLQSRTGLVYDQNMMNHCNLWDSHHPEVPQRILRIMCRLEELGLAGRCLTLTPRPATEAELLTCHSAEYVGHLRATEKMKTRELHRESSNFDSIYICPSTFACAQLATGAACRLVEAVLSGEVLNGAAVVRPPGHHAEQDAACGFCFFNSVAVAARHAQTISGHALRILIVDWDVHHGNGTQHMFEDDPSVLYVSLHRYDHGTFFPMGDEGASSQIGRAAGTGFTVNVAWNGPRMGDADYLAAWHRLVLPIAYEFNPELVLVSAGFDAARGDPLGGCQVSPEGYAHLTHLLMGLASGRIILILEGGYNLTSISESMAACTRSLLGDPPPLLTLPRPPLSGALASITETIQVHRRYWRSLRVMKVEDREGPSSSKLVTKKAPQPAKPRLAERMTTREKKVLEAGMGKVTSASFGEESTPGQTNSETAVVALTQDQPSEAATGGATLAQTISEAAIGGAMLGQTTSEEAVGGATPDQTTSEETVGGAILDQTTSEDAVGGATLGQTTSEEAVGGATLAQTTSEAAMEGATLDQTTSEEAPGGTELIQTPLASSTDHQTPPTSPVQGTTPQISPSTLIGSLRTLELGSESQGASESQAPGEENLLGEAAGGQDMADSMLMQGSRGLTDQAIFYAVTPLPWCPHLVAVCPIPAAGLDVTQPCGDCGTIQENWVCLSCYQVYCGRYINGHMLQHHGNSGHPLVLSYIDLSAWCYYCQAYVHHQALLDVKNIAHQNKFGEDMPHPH
In short: (§1)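 Compound given to HL-60 cells for 24 h at the stated concentrations, then lysed. Acetyl-histone H3 and acetyl-α-tubulin levels were read by Western blot, with total H3, α-tubulin or β-actin as references.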

[2] = test system: HL-60; assay: Induction of apoptosis in human HL-60 cells assessed as necrotic cells at 2 uM incubated for 24 hrs by propidium iodide and annexin-V FITC staining based FACS analysis (reference value: 0.3 %); format: functional
[3] = test system: HL-60; assay: Induction of apoptosis in human HL-60 cells assessed as late apoptotic cells at 2 uM incubated for 24 hrs by propidium iodide and annexin-V FITC staining based FACS analysis (reference value: 4.8 %); format: functional
[4] = test system: HL-60; assay: Induction of apoptosis in human HL-60 cells assessed as early apoptotic cells at 2 uM incubated for 24 hrs by propidium iodide and annexin-V FITC staining based FACS analysis (reference value: 2.8 %); format: functional
[5] = molecular target: T2, Histone deacetylase 1 (Homo sapiens, UniProt Q13547); assay: Inhibition of recombinant full length C-terminal FLAG/His-tagged human HDAC1 expressed in baculovirus infected Sf9 cells using Boc-Lys(Ac)-AMC as substrate preincubated for 15 mins followed by substrate addition and measured after 60 mins by fluorescence based assay
T2 sequence (Q13547 whole entry): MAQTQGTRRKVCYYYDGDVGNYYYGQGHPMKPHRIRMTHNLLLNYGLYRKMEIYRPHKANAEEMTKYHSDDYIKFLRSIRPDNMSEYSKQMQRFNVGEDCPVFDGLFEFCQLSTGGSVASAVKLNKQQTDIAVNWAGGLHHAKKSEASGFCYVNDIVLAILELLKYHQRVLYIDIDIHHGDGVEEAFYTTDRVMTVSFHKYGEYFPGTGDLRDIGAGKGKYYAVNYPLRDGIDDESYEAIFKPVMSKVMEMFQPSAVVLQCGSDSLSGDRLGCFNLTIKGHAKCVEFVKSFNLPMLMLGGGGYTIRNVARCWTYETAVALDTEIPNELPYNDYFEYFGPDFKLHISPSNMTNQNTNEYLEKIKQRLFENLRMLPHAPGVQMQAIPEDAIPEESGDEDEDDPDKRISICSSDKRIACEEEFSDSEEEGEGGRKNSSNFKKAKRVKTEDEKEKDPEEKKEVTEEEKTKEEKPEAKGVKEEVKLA

[6] = test system: MCF7; assay: Antiproliferative activity against human MCF7 cells assessed as cell growth inhibition incubated for 96 hrs by MTT assay; format: functional
[7] = Antitumor activity against mouse LL/2 cells inoculated in C57BL/6J mouse assessed as tumor growth inhibition at 100 mg/kg, ip administered for 12 days; format: functional, Lewis lung carcinoma; design: scale not given: the % may be the effect or the level left; conditions: time 12 day
[8] = test system: HL-60; assay: Growth inhibition of human HL-60 cells after 72 hrs by trypan blue dye based assay; format: functional
In short: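 HL-60 leukemia cells were exposed to compound for 72 h. Growth inhibition is reported as IG50 (half the growth inhibition concentration), as means plus SD of three independent experiments.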

[9] = Toxicity in mouse LL/2 cells inoculated C57BL/6J mouse assessed as effect on body weight by measuring end body weight at 100 mg/kg, ip administered for 12 days and measured for every 2 days (reference value: 17.8 +/- 0.7 g); format: organism-based; conditions: in vivo, 288 h, time 12 day
[10] = Toxicity in mouse LL/2 cells inoculated C57BL/6J mouse assessed as effect on body weight by measuring initial body weight at 100 mg/kg, ip administered for 12 days and measured for every 2 days (reference value: 18.6 +/- 0.8 g); format: organism-based; conditions: in vivo, 288 h, time 12 day
[11] = molecular target: T3, Histone deacetylase 2 (Homo sapiens, UniProt Q92769); assay: Inhibition of recombinant full length C-terminal FLAG-tagged human HDAC2 expressed in baculovirus infected Sf9 cells using Boc-Lys(Ac)-AMC as substrate preincubated for 15 mins followed by substrate addition and measured after 60 mins by fluorescence based assay
T3 sequence (Q92769 whole entry): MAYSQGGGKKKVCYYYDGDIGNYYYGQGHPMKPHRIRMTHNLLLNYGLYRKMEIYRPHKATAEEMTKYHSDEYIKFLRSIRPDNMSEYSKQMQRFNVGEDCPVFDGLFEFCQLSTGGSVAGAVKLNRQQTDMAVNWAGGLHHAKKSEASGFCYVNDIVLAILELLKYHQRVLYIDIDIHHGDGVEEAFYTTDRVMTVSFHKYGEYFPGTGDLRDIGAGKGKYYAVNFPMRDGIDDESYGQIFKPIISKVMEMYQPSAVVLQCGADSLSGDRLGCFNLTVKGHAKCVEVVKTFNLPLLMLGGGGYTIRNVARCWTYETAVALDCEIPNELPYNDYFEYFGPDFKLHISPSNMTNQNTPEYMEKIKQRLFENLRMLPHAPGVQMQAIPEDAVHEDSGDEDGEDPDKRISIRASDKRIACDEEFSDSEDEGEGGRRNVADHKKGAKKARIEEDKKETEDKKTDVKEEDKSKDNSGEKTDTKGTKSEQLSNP

[12] = Antitumor activity against mouse LL/2 cells inoculated in C57BL/6J mouse assessed as reduction of tumor weight at 100 mg/kg, ip administered for 12 days and measured at day 14 (reference value: 1.2 +/- 0.3 g); format: functional, Lewis lung carcinoma; conditions: time 12 day
[13] = test system: HCT-116; assay: Antiproliferative activity against human HCT-116 cells assessed as cell growth inhibition incubated for 96 hrs by MTT assay; format: functional
[14] = molecular target: Histone deacetylase 3/Nuclear receptor corepressor 2 (HDAC3/NCoR2) (Homo sapiens, UniProt O15379); assay: Inhibition of C-terminal His-tagged recombinant human HDAC3 (1 to 428 residues)/N-terminal GST-tagged recombinant human NCoR2 (395 to 489 residues) co-expressed in baculovirus infected Sf9 cells using Boc-Lys(Ac)-AMC as substrate preincubated for 15 mins followed by substrate addition and measured after 60 mins by fluorescence based assay
Sequence of Histone deacetylase 3/Nuclear receptor corepressor 2 (HDAC3/NCoR2) (O15379 whole entry, the tested form may be a part): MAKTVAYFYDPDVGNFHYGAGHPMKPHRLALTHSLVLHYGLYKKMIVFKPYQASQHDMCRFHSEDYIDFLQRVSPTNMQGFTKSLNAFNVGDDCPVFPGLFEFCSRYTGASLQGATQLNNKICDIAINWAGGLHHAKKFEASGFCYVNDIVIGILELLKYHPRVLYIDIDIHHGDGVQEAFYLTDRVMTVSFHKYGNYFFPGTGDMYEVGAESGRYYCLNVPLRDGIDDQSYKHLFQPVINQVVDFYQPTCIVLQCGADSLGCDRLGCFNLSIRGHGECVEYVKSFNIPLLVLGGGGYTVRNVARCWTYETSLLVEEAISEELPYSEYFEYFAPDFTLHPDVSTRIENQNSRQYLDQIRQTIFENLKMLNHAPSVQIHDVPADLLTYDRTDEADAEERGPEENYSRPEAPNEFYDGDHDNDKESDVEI
Sequence of Histone deacetylase 3/Nuclear receptor corepressor 2 (HDAC3/NCoR2) (Q9Y618 whole entry, further chain, the tested form may be a part): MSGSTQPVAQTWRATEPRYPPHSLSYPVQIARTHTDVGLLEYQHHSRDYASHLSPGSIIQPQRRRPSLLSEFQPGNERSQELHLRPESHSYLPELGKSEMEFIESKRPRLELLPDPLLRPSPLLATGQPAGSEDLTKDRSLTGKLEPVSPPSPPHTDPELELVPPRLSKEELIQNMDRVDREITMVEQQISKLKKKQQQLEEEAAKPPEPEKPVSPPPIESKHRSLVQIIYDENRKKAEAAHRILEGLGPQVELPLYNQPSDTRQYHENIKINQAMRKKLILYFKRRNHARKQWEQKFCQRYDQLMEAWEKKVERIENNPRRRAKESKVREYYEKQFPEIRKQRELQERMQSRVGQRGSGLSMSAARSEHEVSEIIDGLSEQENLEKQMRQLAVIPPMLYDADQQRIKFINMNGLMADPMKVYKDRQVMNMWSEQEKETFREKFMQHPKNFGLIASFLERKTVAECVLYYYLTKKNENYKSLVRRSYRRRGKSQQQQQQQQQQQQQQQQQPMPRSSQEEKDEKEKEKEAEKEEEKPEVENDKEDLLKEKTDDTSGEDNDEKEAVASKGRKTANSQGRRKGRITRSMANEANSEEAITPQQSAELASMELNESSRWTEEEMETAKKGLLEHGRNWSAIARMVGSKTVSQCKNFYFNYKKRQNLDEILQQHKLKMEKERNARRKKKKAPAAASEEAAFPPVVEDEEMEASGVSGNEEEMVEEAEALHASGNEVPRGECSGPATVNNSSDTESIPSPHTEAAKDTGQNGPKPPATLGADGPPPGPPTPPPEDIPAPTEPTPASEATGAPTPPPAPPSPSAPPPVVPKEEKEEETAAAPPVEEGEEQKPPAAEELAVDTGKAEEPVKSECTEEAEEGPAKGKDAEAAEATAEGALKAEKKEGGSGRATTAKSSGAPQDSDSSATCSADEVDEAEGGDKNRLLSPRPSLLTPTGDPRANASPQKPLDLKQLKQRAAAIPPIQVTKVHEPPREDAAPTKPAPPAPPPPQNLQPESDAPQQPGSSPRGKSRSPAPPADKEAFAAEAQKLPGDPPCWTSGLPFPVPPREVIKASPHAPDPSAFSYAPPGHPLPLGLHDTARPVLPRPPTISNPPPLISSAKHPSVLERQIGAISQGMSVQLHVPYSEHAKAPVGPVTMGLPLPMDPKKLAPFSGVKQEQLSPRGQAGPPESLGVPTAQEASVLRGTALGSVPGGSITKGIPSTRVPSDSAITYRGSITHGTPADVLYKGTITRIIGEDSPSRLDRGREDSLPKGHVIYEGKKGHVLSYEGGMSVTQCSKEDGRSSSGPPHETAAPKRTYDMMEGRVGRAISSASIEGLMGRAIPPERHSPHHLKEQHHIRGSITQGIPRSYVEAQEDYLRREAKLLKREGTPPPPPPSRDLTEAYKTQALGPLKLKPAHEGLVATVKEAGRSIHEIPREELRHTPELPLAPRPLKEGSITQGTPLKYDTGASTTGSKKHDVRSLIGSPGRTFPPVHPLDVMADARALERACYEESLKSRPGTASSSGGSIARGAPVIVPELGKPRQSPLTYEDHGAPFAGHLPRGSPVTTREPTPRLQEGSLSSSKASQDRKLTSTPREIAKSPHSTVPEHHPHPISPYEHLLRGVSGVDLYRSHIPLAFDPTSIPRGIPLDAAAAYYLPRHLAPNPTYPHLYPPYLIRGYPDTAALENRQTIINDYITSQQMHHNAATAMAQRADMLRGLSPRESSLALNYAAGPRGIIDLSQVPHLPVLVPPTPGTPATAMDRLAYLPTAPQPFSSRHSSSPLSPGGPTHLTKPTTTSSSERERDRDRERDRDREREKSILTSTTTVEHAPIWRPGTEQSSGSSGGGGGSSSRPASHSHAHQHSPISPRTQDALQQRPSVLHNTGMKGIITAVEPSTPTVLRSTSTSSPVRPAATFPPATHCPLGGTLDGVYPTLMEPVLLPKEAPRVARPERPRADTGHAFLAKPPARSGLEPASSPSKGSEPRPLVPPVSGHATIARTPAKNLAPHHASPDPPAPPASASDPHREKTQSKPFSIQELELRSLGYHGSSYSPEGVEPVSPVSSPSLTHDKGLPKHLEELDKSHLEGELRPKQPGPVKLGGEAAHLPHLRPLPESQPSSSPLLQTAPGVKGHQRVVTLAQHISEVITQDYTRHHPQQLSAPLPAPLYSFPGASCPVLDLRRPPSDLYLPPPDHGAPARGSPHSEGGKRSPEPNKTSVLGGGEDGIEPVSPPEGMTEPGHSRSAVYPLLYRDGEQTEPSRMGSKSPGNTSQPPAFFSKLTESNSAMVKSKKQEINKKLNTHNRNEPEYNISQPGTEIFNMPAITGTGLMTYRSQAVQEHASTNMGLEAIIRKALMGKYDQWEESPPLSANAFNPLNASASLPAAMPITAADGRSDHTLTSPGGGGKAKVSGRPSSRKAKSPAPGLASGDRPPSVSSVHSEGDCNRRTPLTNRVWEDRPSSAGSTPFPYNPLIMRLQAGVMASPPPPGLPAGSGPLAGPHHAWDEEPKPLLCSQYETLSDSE

[15] = molecular target: T4, Protein deacetylase HDAC6 (Homo sapiens, UniProt Q9UBN7); assay: Inhibition of recombinant full length C-terminal FLAG-tagged human HDAC6 expressed in baculovirus infected Sf9 cells using Boc-Lys(Ac)-AMC as substrate preincubated for 15 mins followed by substrate addition and measured after 60 mins by fluorescence based assay
T4 sequence (Q9UBN7 whole entry): T1 sequence (whole entry)

[16] = Antiproliferative activity against mouse LL/2 cells assessed as cell growth inhibition incubated for 96 hrs by MTT assay; format: functional, Lewis lung carcinoma
[17] = test system: A549; assay: Antiproliferative activity against human A549 cells assessed as cell growth inhibition incubated for 96 hrs by MTT assay; format: functional
[18] = test system: HL-60; assay: Induction of apoptosis in human HL-60 cells assessed as cleavage of caspase-8 at 20 uM after 24 hrs Western blot analysis; format: functional, cell-based
In short: (§2)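 HL-60 cells were treated for 24 h at the indicated concentrations, then analysed by Western blot. Blots were probed for cleavage of PARP and caspase-3, -8 and -9. Ac-H3, Ac-α-tubulin and β-actin were also detected, with β-actin as the loading reference.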

[19] = test system: HL-60; assay: Induction of apoptosis in human HL-60 cells assessed as late apoptotic cells at 40 uM incubated for 24 hrs by propidium iodide and annexin-V FITC staining based FACS analysis (reference value: 1.7 %); format: functional
[20] = test system: HL-60; assay: Induction of apoptosis in human HL-60 cells assessed as early apoptotic cells at 40 uM incubated for 24 hrs by propidium iodide and annexin-V FITC staining based FACS analysis (reference value: 2.0 %); format: functional
[21] = molecular target: Histone deacetylase 3 (Homo sapiens) (UniProt O15379); assay: Inhibition of HDAC3 in human HL-60 cells assessed as increase in Ac-H3 level at 20 uM incubated for 24 hrs by Western blot analysis; format: cell-based; in short: as §1
Sequence of Histone deacetylase 3 (Homo sapiens) (O15379 whole entry): as the sequence (O15379 whole entry, the tested form may be a part) above

[22] = test system: HL-60; assay: Induction of apoptosis in human HL-60 cells assessed as necrotic cells at 40 uM incubated for 24 hrs by propidium iodide and annexin-V FITC staining based FACS analysis (reference value: 0.1 %); format: functional
[23] = test system: HL-60; assay: Induction of apoptosis in human HL-60 cells assessed as late apoptotic cells at 20 uM incubated for 24 hrs by propidium iodide and annexin-V FITC staining based FACS analysis (reference value: 1.7 %); format: functional
[24] = test system: HL-60; assay: Induction of apoptosis in human HL-60 cells assessed as cleavage of caspase-9 at 20 uM after 24 hrs Western blot analysis; format: functional, cell-based; in short: as §2
[25] = molecular target: T2, Histone deacetylase 1; assay: Inhibition of HDAC1 in human HL-60 cells assessed as increase in Ac-H3 level at 2 uM incubated for 24 hrs by Western blot analysis; format: cell-based; in short: as §1
[26] = test system: HL-60; assay: Induction of apoptosis in human HL-60 cells assessed as cleavage of PARP at 20 uM after 24 hrs Western blot analysis; format: functional, cell-based; in short: as §2
[27] = test system: HL-60; assay: Induction of apoptosis in human HL-60 cells assessed as viable cells at 20 uM incubated for 24 hrs by propidium iodide and annexin-V FITC staining based FACS analysis (reference value: 96.3 %); format: functional; conditions: read-out: Activity
[28] = test system: HL-60; assay: Induction of apoptosis in human HL-60 cells assessed as early apoptotic cells at 20 uM incubated for 24 hrs by propidium iodide and annexin-V FITC staining based FACS analysis (reference value: 2.0 %); format: functional
[29] = test system: HL-60; assay: Induction of apoptosis in human HL-60 cells assessed as viable cells at 40 uM incubated for 24 hrs by propidium iodide and annexin-V FITC staining based FACS analysis (reference value: 96.3 %); format: functional; conditions: read-out: Activity
[30] = test system: HL-60; assay: Induction of apoptosis in human HL-60 cells assessed as necrotic cells at 20 uM incubated for 24 hrs by propidium iodide and annexin-V FITC staining based FACS analysis (reference value: 0.1 %); format: functional
[31] = test system: HL-60; assay: Induction of apoptosis in human HL-60 cells assessed as cleavage of caspase-3 at 20 uM after 24 hrs Western blot analysis; format: functional, cell-based; in short: as §2
[32] = molecular target: T3, Histone deacetylase 2; assay: Inhibition of HDAC2 in human HL-60 cells assessed as increase in Ac-H3 level at 2 uM incubated for 24 hrs by Western blot analysis; format: cell-based; in short: as §1

Structure (SMILES): O=C(CCCCCCC(=O)Nc1ccc([C@H]2O[C@@H](CSc3nc(-c4ccccc4)c(-c4ccccc4)o3)C[C@@H](c3ccc(CO)cc3)O2)cc1)NO [TUBACIN]
- inhibition [1]: Active
- Activity [2]: 0.8%
- Activity [3]: 8.8%
- Activity [4]: 3.9%

Structure (SMILES): Nc1ccccc1NC(=O)CCCCCCCNC(=O)/C(Cc1ccc(O)c(Br)c1)=N/O
- IC50 [5]: > 1000 nM
- IG50 [6]: 17.9 µM
- Activity [7]: 36.5%
- IG50 [8]: 5.2 µM
- Activity [9]: 18.5 g
- Activity [10]: 18.6 g
- IC50 [11]: > 1000 nM
- Activity [12]: 0.8 g
- IG50 [13]: 11.9 µM
- IC50 [14]: 170 nM
- IC50 [15]: > 1000 nM
- IG50 [16]: 12.2 µM
- IG50 [17]: 26 µM

Structure (SMILES): Nc1ccccc1NC(=O)CCCCCCNC(=O)/C(Cc1ccc(O)c(Br)c1)=N/O
- IC50 [5]: > 1000 nM
- Activity [18]: inactive
- Activity [19]: 8.4%
- Activity [20]: 3.1%
- IG50 [8]: 14 µM
- inhibition [21]: Active
- Activity [22]: 0.6%
- Activity [23]: 4%
- IC50 [11]: > 1000 nM
- Activity [24]: inactive
- inhibition [25]: inactive
- Activity [26]: inactive
- viability at 20 µM [27]: 94.2%
- IC50 [14]: 130 nM
- Activity [28]: 1.7%
- viability at 40 µM [29]: 87.9%
- Activity [30]: 0.1%
- IC50 [15]: > 1000 nM
- Activity [31]: inactive
- inhibition [32]: inactive

Structure (SMILES): Nc1ccccc1NC(=O)CCCCCNC(=O)/C(Cc1ccc(O)c(Br)c1)=N/O
- IC50 [5]: > 1000 nM
- Activity [18]: inactive
- Activity [19]: 10.2%
- Activity [20]: 3.8%
- IG50 [8]: 14.3 µM
- inhibition [21]: Active
- Activity [22]: 0.4%
- Activity [23]: 2.8%
- IC50 [11]: > 1000 nM
- Activity [24]: inactive
- inhibition [25]: inactive
- Activity [26]: inactive
- viability at 20 µM [27]: 95.6%
- IC50 [14]: 180 nM
- Activity [28]: 1.5%
- viability at 40 µM [29]: 85.7%
- Activity [30]: 0.1%
- IC50 [15]: > 1000 nM
- Activity [31]: inactive
- inhibition [32]: inactive

Structure (SMILES): Nc1cc(F)ccc1NC(=O)/C=C/c1cnn(C/C=C/c2ccccc2)c1
- Activity [19]: 17.2%
- IG50 [6]: 30 µM
- Activity [20]: 4.8%
- IG50 [8]: 6.1 µM
- Activity [22]: 2.9%
- Activity [23]: 7.2%
- inhibition [25]: inactive
- IG50 [13]: 22 µM
- viability at 20 µM [27]: 89.3%
- Activity [28]: 3%
- viability at 40 µM [29]: 75.1%
- Activity [30]: 0.5%
- IG50 [16]: 10.8 µM
- IG50 [17]: 28.3 µM
